Results published in ChEMBL document CHEMBL1681763, “Synthesis and biological evaluation of L-valine-amidoximeesters as double prodrugs of amidines” (Bioorg Med Chem, 2011).
Each block holds one compound with its values, some of them ahead of it.

How the values were obtained:
[1] = Stability in pig kidney microsomes assessed as conversion of prodrug into benzamidine per mg protein; format: ADME, Sus scrofa, Microsome
In short: (§1)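 Human or porcine liver/kidney subcellular fractions (microsomes, mitochondria, 9000g supernatant, cytosol); 0.3 mg protein with 1 mM prodrug in 100 mM potassium phosphate pH 6.3, preincubated 5 min at 37 °C aerobically, started with NADH (1 mM final); protein removed by centrifugation, supernatant analysed by HPLC; turnover as mean ± SD of two independent experiments measured twice.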

[2] = Stability in pig liver cytosol assessed as conversion of prodrug into benzamidine per mg protein in potassium phosphate buffer of pH 6.3; format: ADME, tissue-based, Sus scrofa; in short: as §1
[3] = Stability of the compound in presence of 0.5 U esterase/250 uL; format: ADME; details: isolated protein
In short: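 Prodrugs incubated with pig liver carboxylesterase (0.5 U/250 µL) in 100 mM potassium buffer pH 7.4; hydrolysis followed by HPLC.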

[4] = Stability in pig kidney 9000g supernatant assessed as conversion of prodrug into benzamidine per mg protein; format: ADME, tissue-based, Sus scrofa; in short: as §1
Rattus norvegicus [5] = assay: Volume of distribution in Wistar rat assessed as benzamidine at 50 mg/kg, po; format: ADME, organism-based; set-up: dose 50 mg/kg, route oral; details: in vivo
In short: (§2)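 Male Wistar rats (initial weight 230 g) fitted with carotid artery and jugular vein cannulas, fasted 16 h; prodrug 50 mg/kg by oral gavage in 100 mM phosphate buffer pH 6.3 (n = 3); reference benzamidine 10 mg/kg iv in water for injection; blood at 30–480 min (oral) or 10–360 min (iv); plasma benzamidine by HPLC.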

Rattus norvegicus [6] = assay: Oral bioavailability in Wistar rat assessed as benzamidine at 50 mg/kg; format: ADME, organism-based; details: in vivo; in short: as §2
Rattus norvegicus [7] = assay: Half life in Wistar rat assessed as benzamidine at 50 mg/kg, po; format: ADME, organism-based; set-up: dose 50 mg/kg, route oral; details: in vivo; in short: as §2
Rattus norvegicus [8] = assay: Clearance in Wistar rat assessed as benzamidine at 50 mg/kg, po; format: ADME, organism-based; set-up: dose 50 mg/kg, route oral; details: in vivo; in short: as §2
[9] = molecular target: T1, Mitochondrial amidoxime-reducing component 1 (Homo sapiens) (UniProt Q5VT66); assay: Activation of prodrug into benzamidine per mg of recombinant hmARC1 in 20 mM MES buffer of pH 6.0 for 30 mins
T1 sequence (whole entry): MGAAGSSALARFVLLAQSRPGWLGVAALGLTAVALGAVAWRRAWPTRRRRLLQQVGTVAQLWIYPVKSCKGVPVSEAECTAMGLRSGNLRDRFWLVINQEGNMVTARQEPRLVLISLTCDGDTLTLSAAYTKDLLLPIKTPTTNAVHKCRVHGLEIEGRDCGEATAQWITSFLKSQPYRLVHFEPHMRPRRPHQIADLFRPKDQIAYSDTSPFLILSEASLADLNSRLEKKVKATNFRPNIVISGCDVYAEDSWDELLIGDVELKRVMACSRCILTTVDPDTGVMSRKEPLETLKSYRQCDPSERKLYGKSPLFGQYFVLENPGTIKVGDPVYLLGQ
In short: (§3)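 Recombinant human mARC1 or mARC2 (76 pmol) incubated with 0.5 mM prodrug, 1 mM NADH, 2 U pig liver carboxylesterase, 76 pmol cytochrome b5 and 7.6 pmol NADH cytochrome b5 reductase in 20 mM MES pH 6.0; amidine formed quantified by HPLC; turnover rates as mean ± SD of three incubations.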

[10] = Stability in human kidney mitochondria assessed as conversion of prodrug into benzamidine per mg protein; format: ADME; in short: as §1
[11] = Stability in pig liver 9000g supernatant assessed as conversion of prodrug into benzamidine per mg protein; format: ADME, tissue-based, Sus scrofa; in short: as §1
Liver [12] = assay: Stability in human liver 9000g supernatant assessed as conversion of prodrug into benzamidine per mg protein; format: ADME, tissue-based; in short: as §1
[13] = Stability in human liver mitochondria assessed as conversion of prodrug into benzamidine per mg protein; format: ADME; in short: as §1
Rattus norvegicus [14] = assay: Tmax in Wistar rat assessed as benzamidine at 50 mg/kg, po; format: ADME, organism-based; set-up: dose 50 mg/kg, route oral; details: in vivo; in short: as §2
Liver microsomes [15] = assay: Stability in human liver microsomes assessed as conversion of prodrug into benzamidine per mg protein; format: ADME, Microsome; in short: as §1
[16] = Stability in pig kidney mitochondria assessed as conversion of prodrug into benzamidine per mg protein; format: ADME, Sus scrofa; in short: as §1
[17] = Stability of the compound assessed as conversion to benzamidoxime at pH 2; format: physicochemical; details: buffer
In short: (§4)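 Chemical stability: prodrug at 100 µM in 100 mM potassium phosphate buffer pH 2.0, 6.3 or 7.4 at 37 °C; remaining prodrug and hydrolysis products followed by HPLC.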

[18] = Stability of the compound at pH 7.4; format: physicochemical; details: buffer; in short: as §4
[19] = Stability of the compound at pH 6.3; format: physicochemical; details: buffer; in short: as §4
[20] = Stability in pig hepatocytes assessed as conversion of prodrug into benzamidoxime per mg protein; format: ADME, cell-based, Sus scrofa, Hepatocyte
[21] = Stability in pig liver mitochondria assessed as conversion of prodrug into benzamidine per mg protein; format: ADME, Sus scrofa; in short: as §1
Rattus norvegicus [22] = assay: Cmax in Wistar rat assessed as benzamidine at 50 mg/kg, po; format: ADME, organism-based; set-up: dose 50 mg/kg, route oral; details: in vivo; in short: as §2
[23] = Stability in human kidney microsomes assessed as conversion of prodrug into benzamidine per mg protein; format: ADME, Microsome; in short: as §1
[24] = Stability in pig liver microsomes assessed as conversion of prodrug into benzamidine per mg protein; format: ADME, Sus scrofa, Microsome; in short: as §1
Rattus norvegicus [25] = assay: Mean residence time in Wistar rat assessed as benzamidine at 50 mg/kg, po; format: ADME, organism-based; set-up: dose 50 mg/kg, route oral; details: in vivo; in short: as §2
[26] = Stability in pig hepatocytes assessed as conversion of prodrug into benzamidine per mg protein; format: ADME, cell-based, Sus scrofa, Hepatocyte
[27] = Activation of prodrug into benzamidine per mg of recombinant hmARC2 in 20 mM MES buffer of pH 6.0 for 30 mins; in short: as §3
[28] = Stability in pig kidney 9000g supernatant assessed as conversion of prodrug into pentamidine per mg protein; format: ADME, tissue-based, Sus scrofa; in short: as §1
[29] = Stability in human kidney microsomes assessed as conversion of prodrug into pentamidine per mg protein; format: ADME, Microsome; in short: as §1
[30] = molecular target: T1, Mitochondrial amidoxime-reducing component 1 (Homo sapiens); assay: Activation of prodrug into pentamidine per mg of recombinant hmARC1 in 20 mM MES buffer of pH 6.0 for 30 mins; in short: as §3
[31] = Stability in pig kidney microsomes assessed as conversion of prodrug into pentamidine per mg protein; format: ADME, Sus scrofa, Microsome; in short: as §1
[32] = Stability in pig liver mitochondria assessed as conversion of prodrug into pentamidine per mg protein; format: ADME, Sus scrofa; in short: as §1
[33] = Stability in human liver mitochondria assessed as conversion of prodrug into pentamidine per mg protein; format: ADME; in short: as §1
[34] = Stability in pig liver microsomes assessed as conversion of prodrug into pentamidine per mg protein; format: ADME, Sus scrofa, Microsome; in short: as §1
[35] = Stability in human kidney mitochondria assessed as conversion of prodrug into pentamidine per mg protein; format: ADME; in short: as §1
[36] = Stability in pig liver 9000g supernatant assessed as conversion of prodrug into pentamidine per mg protein; format: ADME, tissue-based, Sus scrofa; in short: as §1
Liver [37] = assay: Stability in human liver 9000g supernatant assessed as conversion of prodrug into pentamidine per mg protein; format: ADME, tissue-based; in short: as §1
[38] = Stability of the compound at pH 2; format: physicochemical; details: buffer; in short: as §4
[39] = Activation of prodrug into pentamidine per mg of recombinant hmARC2 in 20 mM MES buffer of pH 6.0 for 30 mins; in short: as §3
Liver microsomes [40] = assay: Stability in human liver microsomes assessed as conversion of prodrug into pentamidine per mg protein; format: ADME, Microsome; in short: as §1
[41] = Stability in pig kidney mitochondria assessed as conversion of prodrug into pentamidine per mg protein; format: ADME, Sus scrofa; in short: as §1

Stability [1]: 10.4 nmol/min/mg
Stability [2]: 1.2 nmol/min
Stability [3]: Unstable
Stability [4]: 5.6 nmol/min
Vd (Rattus norvegicus [5]): 12.84 L/kg
F (Rattus norvegicus [6]): 87.7%
t1/2 (Rattus norvegicus [7]): 2.922 h
CL (Rattus norvegicus [8]): 50 mL/min/kg
Stability [9]: 67.4 nmol/min/mg
Stability [10]: 2 nmol/min/mg
Stability [11]: 3.4 nmol/min/mg
Stability (Liver [12]): 0.2 nmol/min/mg
Stability [13]: 1.8 nmol/min/mg
Tmax (Rattus norvegicus [14]): 0.833 h
Stability (Liver microsomes [15]): 0.9 nmol/min/mg
Stability [16]: 8.8 nmol/min/mg
Stability [17]: Unstable
Stability [18]: Stable
Stability [19]: Stable
Stability [20]: 650 pmol/min
Stability [21]: 8.6 nmol/min/mg
Cmax (Rattus norvegicus [22]): 23.3 µM
Stability [23]: 1.3 nmol/min
Stability [24]: 7 nmol/min/mg
MRT (Rattus norvegicus [25]): 4.323 h
Stability [26]: 175 pmol/min
SMILES: CC(C)[C@H](N)C(=O)O/N=C(\N)c1ccccc1
Stability [27]: 43.7 nmol/min

Stability [28]: 0.2 nmol/min/mg
Stability [3]: Unstable
Stability [29]: 0.3 nmol/min/mg
Stability [30]: 48.8 nmol/min
Stability [31]: 0.7 nmol/min/mg
Stability [32]: 1 nmol/min
Stability [33]: 0.2 nmol/min
Stability [34]: 0.5 nmol/min/mg
Stability [35]: 0.4 nmol/min/mg
Stability [36]: 0.4 nmol/min/mg
Stability (Liver [37]): 0.2 nmol/min/mg
Stability [18]: Stable
Stability [38]: Stable
Stability [19]: Stable
Stability (Liver microsomes [40]): 0.3 nmol/min/mg
Stability [41]: 0.8 nmol/min/mg
SMILES: CC(C)[C@H](N)C(=O)O/N=C(\N)c1ccc(OCCCCCOc2ccc(/C(N)=N/OC(=O)[C@@H](N)C(C)C)cc2)cc1
Stability [39]: 10.9 nmol/min/mg
